Assay results as given in paper PMC4338581 (Bioorganic & medicinal chemistry letters, 2014).
Read-outs that look alike come from different tables or passages of the source. Marks after values point to notes of the source that are not given here.

Key:
albumin = details: ref [26]; cited from earlier work
MMP-7 = details: ref [37]; cited from earlier work
HT-1080 xenografts = details: ref [19], cited from earlier work
MMP-2 [1] = target: T1, MMP-2 (Homo sapiens, UniProt P08253); assay: Enzyme kinetics; assay type: biochemical; details: λexcitation = 780 nm, λemission = 810 nm; for kcat: Michaelis-Menten; for Km: ± standard error of the mean
T1 sequence (P08253 110-660): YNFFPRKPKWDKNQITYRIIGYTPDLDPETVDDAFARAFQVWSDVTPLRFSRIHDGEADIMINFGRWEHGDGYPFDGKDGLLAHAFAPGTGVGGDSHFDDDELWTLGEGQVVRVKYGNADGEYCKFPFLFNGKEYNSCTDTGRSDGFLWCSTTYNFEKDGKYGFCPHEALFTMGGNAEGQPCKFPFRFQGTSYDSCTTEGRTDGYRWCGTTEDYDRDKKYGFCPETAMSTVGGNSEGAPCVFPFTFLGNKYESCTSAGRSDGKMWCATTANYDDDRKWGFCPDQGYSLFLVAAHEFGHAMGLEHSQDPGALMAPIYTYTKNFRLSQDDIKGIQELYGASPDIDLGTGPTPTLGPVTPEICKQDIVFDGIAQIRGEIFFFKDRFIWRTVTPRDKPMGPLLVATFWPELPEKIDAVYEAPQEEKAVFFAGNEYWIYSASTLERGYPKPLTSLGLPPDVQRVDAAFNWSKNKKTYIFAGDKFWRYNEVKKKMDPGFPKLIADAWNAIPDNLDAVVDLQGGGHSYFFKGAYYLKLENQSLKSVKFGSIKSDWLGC

MMP-9 [2] = target: T2, MMP-9 (Homo sapiens, UniProt P14780); assay: Enzyme kinetics; assay type: biochemical; details: λexcitation = 780 nm, λemission = 810 nm; for kcat: Michaelis-Menten; for Km: ± standard error of the mean
[3] = Fluorescence quenching efficiency, intact vs completely hydrolyzed; assay type: physicochemical; details: from variable temperature absorbance spectra and variable temperature fluorescence melting curves
[4] = Triple-helix melting temperature; assay type: physicochemical; details: from fluorescence melting curves; Table 1
MMP-2 [5] = target: T1, MMP-2; details: ref [23]; cited from earlier work
MMP-9 [6] = target: T2, MMP-9; details: ref [23]; cited from earlier work
[7] = ref [23]; cited from earlier work
[8] = system: gelatinases (MMP-2 and MMP-9) versus other MMP family members; details: ref [23], [24]; cited from earlier work
[9] = Variable temperature absorbance spectra; assay type: physicochemical; details: room temperature, PBS
Method in brief: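 Dye-labelled triple-helical peptide conjugates in PBS; absorbance spectra recorded across a range of temperatures. Quenching efficiency was derived from these spectra together with variable-temperature fluorescence melting curves.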

[10] = system: gelatinases (MMP-2 and MMP-9) versus other MMP family members; assay: Substrate selectivity for gelatinases within the MMP family; assay type: biochemical; details: authors' summary statement
[11] = system: HT-1080 xenografted tumors (gelatinase activity); assay: FMT imaging of mice bearing HT-1080 fibrosarcoma xenografts; details: 2 nmol i.v.

T2 sequence (P14780 94-707): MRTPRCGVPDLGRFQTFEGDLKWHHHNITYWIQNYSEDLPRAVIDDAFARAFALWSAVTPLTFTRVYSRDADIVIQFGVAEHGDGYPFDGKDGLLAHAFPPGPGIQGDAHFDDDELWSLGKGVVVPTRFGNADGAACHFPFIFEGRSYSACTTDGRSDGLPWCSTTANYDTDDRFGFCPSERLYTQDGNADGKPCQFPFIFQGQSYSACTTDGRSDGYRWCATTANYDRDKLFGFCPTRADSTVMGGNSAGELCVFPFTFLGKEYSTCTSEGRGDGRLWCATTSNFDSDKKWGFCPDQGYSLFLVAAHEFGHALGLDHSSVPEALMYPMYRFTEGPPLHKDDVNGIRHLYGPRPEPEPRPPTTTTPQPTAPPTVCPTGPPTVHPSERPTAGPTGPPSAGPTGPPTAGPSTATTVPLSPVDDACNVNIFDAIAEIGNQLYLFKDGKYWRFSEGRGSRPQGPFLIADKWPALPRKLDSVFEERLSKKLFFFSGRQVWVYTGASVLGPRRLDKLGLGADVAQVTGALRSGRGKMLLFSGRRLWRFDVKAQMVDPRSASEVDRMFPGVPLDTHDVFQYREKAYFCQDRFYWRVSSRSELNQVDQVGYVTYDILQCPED

## CC1(C)C(/C=C/C=C/C=C/C=C2/N(CCC(=O)O)c3ccc4ccccc4c3C2(C)C)=[N+](CCC(=O)O)c2ccc3ccccc3c21.[Br-] [cypate]
albumin
  binding affinity to albumin: good binding affinity

## CC1(C)SCCN(S(=O)(=O)c2ccc(Oc3ccncc3)cc2)[C@H]1C(=O)NO [Prinomastat, reference compound]
MMP-7
  Ki: 54 nM
HT-1080 xenografts; with MMPSense, HT-1080 xenografts
  reduction of tumor-associated fluorescence on co-administration: 2.5 fold

## (GPO)5GPKGPPG~VVGEK(PEG2-cypate)GEQ(GPO)5 [cypate3-(PEG)2-THP]
MMP-2 [1]
  kcat/KM: 9100 M⁻¹ s⁻¹
  kcat: 0.099 s⁻¹
  Km: 10.9 µM
MMP-2 [1]; Table 1
  kcat/KM: 9.1 × 10^3 s^−1M^−1
MMP-9 [2]
  kcat/KM: 9100 M⁻¹ s⁻¹
  kcat: 0.202 s⁻¹
  Km: 22.2 µM
MMP-9 [2]; Table 1
  kcat/KM: 9.1 × 10^3 s^−1M^−1
[3]
  quenching efficiency, comparison with and without PEG spacer: similar
[4]
  TM: 45.5^b °C

## (GPO)5GPK(Mca)GPPG~VVGEK(Dnp)GEN(GPO)5-NH2 [fTHP]
MMP-2 [5]
  Km: 4.4 µM
  kcat: 0.061 s⁻¹
  kcat/KM: 14 × 10^3 s^−1M^−1
MMP-9 [6]
  Km: 8.1 µM
  kcat: 0.044 s⁻¹
  kcat/KM: 5.4 × 10^3 s^−1M^−1
[7]
  TM: 45.0 °C
[8]
  kcat/KM for gelatinases relative to other MMP family members: more than 10 fold

## (GPO)5GPKGPPG~VVGEK(cypate)GEQ(GPO)5 [cypate3-THP]
MMP-2 [1]
  kcat/KM: 6800 M⁻¹ s⁻¹
  kcat: 0.056 s⁻¹
  Km: 8.19 µM
MMP-2 [1]; Table 1
  kcat/KM: 6.8 × 10^3 s^−1M^−1
MMP-9 [2]
  kcat/KM: 6400 M⁻¹ s⁻¹
  kcat: 0.142 s⁻¹
  Km: 22.3 µM
MMP-9 [2]; Table 1
  kcat/KM: 6.4 × 10^3 s^−1M^−1
[3]
  quenching efficiency, comparison with and without PEG spacer: similar
[4]
  TM: 50.5^b °C
[9]
  additional absorption peak (aggregate): 710 nm
  main absorption peak: 780 nm
[9]; 300 nM, up to 1.5 μM
  aggregation: significant intramolecular H-aggregation
[10]
  selectivity of hydrolysis: efficiently hydrolyzed selectively by MMP-2 and -9
[11]; 4 hours post-injection, n = 3
  average tumor to background ratio: 10.2
[11]; after 24 h
  clearance of fluorescence: slowly cleared from most tissues after 24 h
[11]; post-injection, n = 3
  time of peak normalized fluorescence intensity: 4 h
[11]; abstract
  fluorescence enhancement within the tumor: significant fluorescence enhancement within the tumor
[11]; pmol cypate/mm^3 tumor volume, 1 hour post-injection, n = 3
  normalized tumor fluorescence intensity: relatively low

## PLGVR [MMPSense]
HT-1080 xenografts; NIR reflectance imaging
  visualization of HT-1080 xenografts: enabled the visualization of the HT-1080 xenografts
